Bioassay records: PubChem BioAssay, several laboratories
Lipid droplet: inhibitors of hepatocyte lipid droplet formation, primary screen, imaging, high-throughput imaging, BODIPY stain; AML12 mouse hepatocytes, oleate lipid droplets; inhibition, % at 6.5 µM; 0.4% of 240,000 active; AID 1656, 2009;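 active means lipid droplet intensity inhibited by at least 50%, with more than 500 cells counted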
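Assay system: AML12 mouse liver cells | Compound dosing: One dose, 6.5 µM compound | Read-out basis: Droplet intensity reduction, % inhibition | Measured by: Fluorescence imaging, 20x objective, two fields per well | Schedule: Overnight treatment with compound plus oleate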
NTR1 ag: agonists of human NTR1, primary screen, imaging, U2OS cells, beta-arrestin-GFP, high content; Neurotensin receptor type 1 (Homo sapiens), P30989; NTR1-U2OS beta-arrestin-GFP spot imaging, agonist mode; activation, % at 20 µM; 0.17% of 330,000 active; AID 493036, 2011;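 active means activation at or above 40% of the spot to cytoplasm intensity ratio, with at least 20 cells analyzed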;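 further: 0% = DMSO without peptide and 100% = 100 nM NTR1 peptide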
Beta2AR agonist: beta2AR agonists driving receptor internalization, primary screen, cell-based, FAP fluorogen, flow cytometry | Am2.2-beta2AR cells | response, % (test concentration not listed) | 0.43% of 340,000 active;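 active means response above a set limit, near 3 SD of response in nonfluorescent compounds, cut at about 42% in these data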
GRK2 aptamer HTS: compounds blocking aptamer binding on GRK2 – biochemical, human GRK2, bead flow cytometry, HTS, primary screen; FAM-aptamer displacement from GRK2; Beta-adrenergic receptor kinase 1 (Homo sapiens), P25098; 0.59% of 330,000 active; AID 488847, 2010; inhibition of aptamer binding, % at 10 µM;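 active means inhibition of aptamer binding above 40%, roughly 3 SD of noise, on plates passing a quality check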;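 further: median bead fluorescence of bound FAM aptamer so fluorescent compounds give negative values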
Target sequence (P25098 whole entry, looked up): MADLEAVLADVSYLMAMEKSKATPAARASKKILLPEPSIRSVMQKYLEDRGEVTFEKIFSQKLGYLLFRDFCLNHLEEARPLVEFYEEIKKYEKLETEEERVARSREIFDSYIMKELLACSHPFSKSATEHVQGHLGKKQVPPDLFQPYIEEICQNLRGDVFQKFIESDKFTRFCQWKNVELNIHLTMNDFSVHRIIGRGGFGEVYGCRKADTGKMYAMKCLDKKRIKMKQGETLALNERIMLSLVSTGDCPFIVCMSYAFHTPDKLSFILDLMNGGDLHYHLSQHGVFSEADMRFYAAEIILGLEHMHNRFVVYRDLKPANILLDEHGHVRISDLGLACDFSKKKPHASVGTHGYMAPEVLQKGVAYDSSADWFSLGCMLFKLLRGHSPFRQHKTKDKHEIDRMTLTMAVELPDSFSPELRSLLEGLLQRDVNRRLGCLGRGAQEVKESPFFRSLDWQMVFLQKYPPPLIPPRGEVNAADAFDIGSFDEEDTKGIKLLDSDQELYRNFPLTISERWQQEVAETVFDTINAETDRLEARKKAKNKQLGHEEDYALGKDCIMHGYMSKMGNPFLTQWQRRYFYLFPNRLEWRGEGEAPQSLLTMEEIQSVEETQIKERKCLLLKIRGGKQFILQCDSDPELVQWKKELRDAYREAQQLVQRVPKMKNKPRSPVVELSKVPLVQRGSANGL
Arr AP2 block: inhibitors of beta-arrestin/AP2 binding, primary screen, biochemical, GPCR trafficking, flow cytometry; FITC-arrestin peptide / GST-AP2 beads; AP2 beta2 appendage carries R879A mutation; inhibition, % at 10 µM; AID 504490, 2011; 0.31% of 340,000 active; beta-arrestin 1 C-terminal peptide binding to AP2 beta2-adaptin appendage (human);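 active means inhibition above a set limit, near 3 SD of compounds lacking own fluorescence, cut at about 54% in these data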;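 further: plate controls were DMSO wells for no effect and 5 µM unlabelled arrestin peptide for full effect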
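System: GST-AP2 R879A glutathione beads; medium: PBS, Tween 20 0.05%, BSA 0.1%; reagent: fluorescein-tagged arrestin peptide at 50 nM final; schedule: pre-incubation 12 min, peptide binding 1 h, room temperature; detection: flow cytometry, FL1 (488/535 nm); read-out: inhibition as reduced fluorescein signal on beads, percent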
TAG inh: inhibitors of triacylglycerol accumulation, primary screen, cell-based, uHTS, fluorescence, H9c2; 0.66% of 230,000 active; inhibition, % at 12.5 µM; H9c2 cells, Nile Red lipid (TAG) fluorescence; cells loaded with 200 µM oleic acid;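 active means pattern-corrected inhibition of lipid staining of at least 50% with the nuclear-stain viability signal not falling by more than 50%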;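 further: 0% = DMSO wells and 100% = triacsin C control wells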
Arr AP2 CP1: inhibitors of arrestin peptide binding to AP2, confirmation, biochemical, cherry pick 1, flow cytometry beads | shares compounds with Arr AP2 block | inhibition, % at 10 µM | GST-AP2 beads, FITC arrestin peptide binding; GST-fused beta2-adaptin appendage, R879A mutant | 2% of 1,300 active;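 active means inhibition above a set limit, roughly 3 SD of non-fluorescent compound noise, cut at about 38% in these data; inactive means inhibition at or below that limit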;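 further: loss of bead fluorescence from 50 nM FITC arrestin peptide bound to appendage; 0% = negative control wells and 100% = excess unlabelled arrestin peptide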
GST GSH counter: GST-fluorescein capture on glutathione beads, confirmation, artefact control for arrestin-AP2 inhibitor project, biochemical, cherry pick 1, flow cytometry | inhibition, % at 10 µM | shares compounds with Arr AP2 block | GST-fluorescein binding to GSH beads, fluorescence, counter-screen | 2% of 1,300 active;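 active means inhibition above 50%, about 3 SD of the inhibition seen with non-fluorescent compounds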;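 further: fluorescein maleimide labelled GST captured on 4 micron glutathione beads; higher means more loss of bead fluorescence from quenching or blocked binding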
* hit, by the source's call; . = no result shown. Hits are enriched below; roughly 2% of the tested compounds scored in any of these assays.

SMILES | Lipid droplet | NTR1 ag | Beta2AR agonist | GRK2 aptamer HTS | Arr AP2 block | TAG inh | Arr AP2 CP1 | GST GSH counter
COc1ccc(CN(Cc2cc3cc(OC)c(OC)cc3[nH]c2=O)C(=O)NC2CCCCC2)cc1 | -2.4 | -2.8 | -1.9 | 0.0 | 1.5 | . | 9.4 | -2.9
CC(C)C(c1nnnn1C1CCCCC1)N1CCOCC1 (configuration not stated) | . | -1.0 | 1.2 | 1.0 | 15.8 | -3.4 | . | .
Cc1ccc(C(=O)N/C(=C\c2ccco2)C(=O)NCCN2CCOCC2)cc1C | 22.9 | -1.0 | 0.0 | 1.0 | 55.5* | 3.6 | -4.6 | 0.7
CCOc1ccc(OCCCC(=O)N2CCN(S(=O)(=O)c3ccccc3C#N)CC2)cc1 | . | -0.6 | 5.8 | 1.0 | 56.6* | -8.8 | -13.6 | 0.3
CCOC(=O)Cc1cc(-c2ccccc2)nc2ccc3ccccc3c12 | . | 2.7 | 0.8 | 0.0 | 10.7 | -2.1 | . | .
COc1ccc(CCN(C(=S)Nc2ccccc2)C2CC(=O)N(c3ccccc3)C2=O)cc1 (configuration not stated) | . | 21.2 | 2.5 | 0.0 | 6.8 | 23.0 | . | .
O=C(NC(=Nc1nc2ccccc2o1)NC(=O)c1ccccc1)c1ccccc1 | -7.3 | 1.7 | 0.4 | 0.0 | 7.0 | . | . | .
CCOC(=O)C1=C(COC(=O)CCOc2cccc(C)c2)NC(=O)NC1C (configuration not stated) | . | -1.1 | 7.1 | 1.0 | 11.0 | -3.9 | -7.9 | -6.0
CCc1ccc(S(=O)(=O)/N=C2\C=C(Nc3cccc(C(=O)O)c3)C(=O)c3ccccc32)cc1 | 14.6 | 2.2 | 15.7 | 6.0 | 4.4 | . | . | .
COc1cccc(NC(=O)COc2coc(CN3CCc4ccccc4C3)cc2=O)c1 | . | 6.9 | 4.6 | 0.0 | 59.3* | -2.9 | 19.6 | -1.2
O=C(O)[C@H]1CC=C[C@H]2CCN(Cc3ccc(Cl)c(Cl)c3)C(=O)[C@@H]12 | . | -0.5 | 5.1 | 2.0 | 67.0* | 0.5 | -4.3 | 0.7
COc1ccc(OCCCC(=O)Nc2ccc3c(c2)OCO3)cc1 | . | -2.5 | -1.1 | 0.0 | 62.1* | . | 1.6 | 1.1
CCCCc1ccc(NC(=O)Nc2cnccn2)cc1 | -3.6 | 6.3 | 1.2 | 26.0 | 1.4 | . | 22.7 | -5.0
Cc1ccc(NC(=O)C2(C)CCN2CCc2ccccc2)cc1O (configuration not stated) | . | . | . | . | . | -14.9 | . | .
CCOC(=O)C1=C(COC(=O)COc2ccccc2OCC)NC(=O)NC1C (configuration not stated) | . | 1.3 | 4.8 | 1.0 | -3.7 | -0.7 | -0.8 | -10.9
CCOC(=O)c1c(NC(C)=O)sc2c(O)c(CN3CCN(CC)CC3)ccc12 | . | 0.6 | 3.8 | 0.0 | 63.8* | . | 14.5 | 1.6
COc1ccc(CCN(C)C(=O)c2cc(-c3ccccc3)nc3ccc(C)cc23)cc1OC | -14.2 | 1.1 | -0.2 | 0.0 | 66.8* | . | 7.8 | 1.5
COc1ccccc1-n1cnc2c(c1=O)c1nc3ccccc3nc1n2CCc1ccccc1 | 19.2 | 8.2 | -13.2 | 0.0 | 72.9* | . | 0.7 | 68.1*
CCOC(=O)C1CCN(c2cc3c(cc2NC(=O)c2ccc(F)cc2)n(C)c(=O)n3C)CC1 | -11.3 | 10.4 | 7.5 | 3.0 | 36.1 | . | -8.6 | -4.6
COc1ccc(C(=O)NC2CCC(O)CC2)cc1S(=O)(=O)NCc1ccc(Cl)cc1 (configuration not stated) | . | -0.2 | 5.8 | 0.0 | 80.0* | -1.3 | -0.9 | -8.4
